Assay outcomes from PubChem.
DYRK1A inh: Dyrk1A (rat) kinase inhibition. inhibition, % at 12.5 µM. 0.43% of 310,000 active. AID 504441. ADP-Glo luminescence, NFATc1 peptide; in the data active = inhibition above about 50%;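 also: plate controls were vehicle with enzyme for no effect and no enzyme for full effect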
CAL PDZ FP-1: inhibitors of human CAL PDZ peptide binding; inhibition, % at 24.9 µM; purified CAL PDZ, TMR-peptide fluorescence polarization, 1 h; 0.92% of 300,000 active;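 active = mean inhibition of at least 30% with at least half of replicates also reaching 30%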;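 also: 0% = DMSO neutral control and 100% = excess unlabeled competitor peptide PRC23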
ARNT TACC3 PPI: disruptors of human ARNT/TACC3 interaction | Q9Y6A5 | AlphaScreen His-ARNT PAS-B/GST-TACC3 binding, luminescence; TACC3 fragment carries E629A point mutation | inhibition, % at 9.99 µM | 0.66% of 390,000 active | AID 623870;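 active = mean inhibition of replicates at least 50% and at least half of replicates each reaching 50%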;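 also: 0% = complete ARNT plus TACC3 wells and 100% = ARNT alone without TACC3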
CAL PDZ FP-2: human CAL PDZ-peptide interaction inhibition | inhibition, % at 20 µM | purified CAL PDZ, TMR-peptide fluorescence polarization, 1 h | Q9HD26 | 0.02% of 330,000 active;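 active = highest replicate inhibition of at least 40%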;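 also: plate controls were DMSO neutral control wells for no effect and unlabeled competitor peptide control wells for full effect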
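Read-out basis: mP drop reported as inhibition | Assay system: Tagged CAL PDZ protein CerCALP, purified | Benchmarks: Unlabelled peptide for full inhibition, DMSO wells as neutral | Schedule: 1 h incubation at room temperature before polarization reading | Buffer or medium: Sodium phosphate/NaCl buffer pH 7.4 with TCEP, IgG, Thesit | Doses: Single point, 20 µM | Measured by: Fluorescence polarization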
ADP-Glo artifact: interferes with ADP-Glo luciferase readout without Dyrk1A; shares compounds with DYRK1A inh; ADP-Glo luciferase artifact assay, no Dyrk1A, luminescence; AC50, µM (top dose mostly 12 µM), for inactives: at the top dose activity change, negative = inhibition; 1,300 tested, under 10 active;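 active = fitted half-maximal dose AC50 no more than ten times the top valid tested dose, with luminescence dropping as dose rises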
The depositor's hits bear a star; · = no result shown. In the library only some 1.4% were active in any assay of this set; here they are far more common.

SMILES	DYRK1A inh	CAL PDZ FP-1	ARNT TACC3 PPI	CAL PDZ FP-2	ADP-Glo artifact
COc1ccccc1C1CCN(c2cc(O)ccc2[N+](=O)[O-])CC1	53.5*	-0.1	17.9	0.1	9.9%
O=C(NN1C(=O)/C(=C\c2ccc(O)c([N+](=O)[O-])c2)SC1=S)c1ccccc1Cl	79.1*	-5.1	21.0	-2.1	5.5%
O=C(Nc1ncc2c(n1)-c1ccccc1CC2)c1ccc(Cl)cc1	58.8*	·	·	-1.2	8.0%
COc1cc2cnc(-c3ccccc3)c(-c3ccc([N+](=O)[O-])cc3)c2cc1OC	51.1*	-3.6	-0.5	0.3	9.4%
O=C(NNS(=O)(=O)c1ccc(F)cc1)c1ccccc1	-5.2	2.0	2.8	-0.4	·
O=C(Nc1ccc(C(F)(F)F)cc1)N[C@@H]1CC[C@H](CC(=O)N2CCCCC2)O[C@@H]1CO	·	·	0.1	·	·
CC(=O)NC(=S)NNC(=O)CCc1ccccc1	4.3	-0.8	33.7	-2.0	·
Cc1ccc(N=c2oc3cc(O)ccc3cc2C(N)=O)cc1	77.4*	-3.4	-0.5	-1.7	7.8%
C[C@H](NC(=O)C[C@H]1CC[C@H](NC(=O)Nc2ccc3c(c2)OCO3)[C@H](CO)O1)c1ccccc1	·	·	-14.7	·	·
COc1ccc(/C=N/NC(=O)c2nonc2C)cc1	4.0	-2.9	-3.3	0.4	·
COc1ccc(N(CC(=O)NCc2ccc(C)cc2)S(=O)(=O)c2c(C)[nH]c(=O)[nH]c2=O)cc1	-3.6	-1.6	0.6	-2.0	·
COc1ccc(-c2cc(=O)[nH][nH]2)cc1	62.8*	-3.2	33.8	0.5	8.2%
C[C@@H]1CN([C@@H](C)CO)C(=O)Cc2cc(NS(=O)(=O)c3ccc(Cl)cc3)ccc2O[C@@H]1CN(C)S(=O)(=O)c1ccc(F)cc1	·	·	3.7	·	·
O=c1cc(-c2ccccc2Cl)oc2c(NS(=O)(=O)c3ccccc3C(F)(F)F)ccc(O)c12	59.1*	-7.9	17.0	-5.4	7.3%
CCS(=O)(=O)Nc1ccc2c(c1)C(=O)N(C)[C@@H]1CC[C@H](CC(=O)NC3CCCCC3)O[C@H]1CO2	·	·	-0.1	·	·
CCC(=O)N(C)C[C@H]1Oc2cc(C#CC3(O)CCCC3)ccc2S(=O)(=O)N([C@@H](C)CO)C[C@H]1C	·	·	-1.5	·	·
O=C(Cc1c(F)cccc1Cl)Nc1nc2ccccc2s1	51.4*	-1.7	2.8	-2.0	5.8%
O=C(c1cccnc1)N1CC[C@@H]2[C@H](CO)Nc3ccc(-c4ccc(F)cc4)cc3[C@@H]21	·	·	2.7	·	·
O=C(O)c1cc(N=Nc2c(O)ccc3ccccc23)cc(C(=O)O)c1	49.3	6.4	·	-3.8	·
COc1ccc(CN(C)C[C@H]2OCCCC[C@H](C)Oc3ccc(NC(=O)Nc4ccc5c(c4)OCO5)cc3C(=O)N([C@@H](C)CO)C[C@H]2C)cc1	·	·	5.0	·	·
C[C@H](CO)N1C[C@H](C)[C@@H](CN(C)C(=O)Nc2ccc3c(c2)OCO3)OCCCC[C@H](C)Oc2ccc(NC(=O)Nc3ccccc3)cc2C1=O	·	·	9.5	·	·
C[C@@H](NC(=O)C[C@H]1C[C@H]2c3cc(NC(=O)CC4CC4)ccc3O[C@H]2[C@@H](CO)O1)c1ccccc1	·	·	-12.2	·	·
O=C(Nc1ccc(NC(=O)c2ccco2)c(Cl)c1)c1ccccc1	1.6	·	-0.2	0.0	·
CC(C)CC(NC(=O)C1CCC(C)CC1)C(=O)Nc1ccc2c(c1)OCCO2 (configuration not stated)	56.3*	·	-13.6	-0.5	11.9%
Oc1ccc(/C=N/Nc2ccc(C(F)(F)F)cn2)c(O)c1	61.1*	5.4	·	-2.1	9.5%
COc1ccc(-c2coc3cc(O)ccc3c2=O)cc1O	56.5*	9.4	·	-3.1	9.2%
CCc1nc(Nc2cccc(O)c2)c2oc3ccccc3c2n1	62.2*	-27.8	5.4	-3.8	10.2%
Cc1ccc(N(CC(=O)N2CCOCC2)S(C)(=O)=O)cc1	-5.5	2.7	-7.1	-0.4	·
N#CC1=C(N)Oc2ccc3ccc(O)cc3c2C1c1ccsc1 (configuration not stated)	76.7*	-1.5	·	-0.5	6.7%
CCCN(C)C[C@H]1Oc2ncc(C#CCC(C)C)cc2C(=O)N([C@@H](C)CO)C[C@@H]1C	·	·	-2.3	·	·
